The record followed here is ChEMBL document CHEMBL2331506, “Design, synthesis, antiviral and cytostatic evaluation of novel isoxazolidine nucleotide analogues with a carbamoyl linker” (Bioorg Med Chem, 2013).

Calls of active or inactive are those of the source. How the calls were made is not given here.

This assay has as its system Vaccinia virus. Nature of the assay: Antiviral activity against Vaccinia virus Lederle infected in human HEL cells assessed as reduction of virus-induced cytopathogenicity at 250 uM. It is filed as functional, organism-based. As to conditions: Orthopoxvirus vaccinia. The method in brief: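 Confluent cell monolayers were infected with 100 CCID50 of virus while exposed to varying compound concentrations. Cytopathicity was scored once it was complete in untreated infected controls. EC50 was taken as the concentration that reduced virus-induced cytopathogenicity by 50%.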

For `CCOP(=O)(OCC)[C@H]1C[C@H](C(=O)Nc2ccc(Br)cc2)ON1C` (mixture of isomers), the inhibition result is “inactive”.

For the compound `CCOP(=O)(OCC)[C@@H]1C[C@H](C(=O)Nc2ccccc2F)ON1C` (racemic), the inhibition result was “inactive”.

Regarding `CCOP(=O)(OCC)[C@@H]1C[C@H](C(=O)Nc2cccc(C(C)=O)c2)ON1C` (racemic), the inhibition entry is “inactive”.

Regarding `CCOP(=O)(OCC)[C@H]1C[C@H](C(=O)Nc2ccc(C#N)cc2)ON1C` (racemic), the inhibition result was “inactive”.

In the case of `CCOP(=O)(OCC)[C@H]1C[C@H](C(=O)Nc2ccccc2F)ON1C` (mixture of isomers), the inhibition result is “inactive”.

`CCOP(=O)(OCC)[C@H]1C[C@H](C(=O)Nc2cc(OC)c(OC)cc2C(C)=O)ON1C` (mixture of isomers): the inhibition result is “inactive”.

On to `CCOP(=O)(OCC)[C@H]1C[C@H](C(=O)Nc2ccccc2Br)ON1C` (mixture of isomers), for which the inhibition result was “inactive”.

`CCOP(=O)(OCC)[C@H]1C[C@H](C(=O)Nc2ccc(C)cc2)ON1C` (relative stereo): the inhibition entry is “inactive”.

For the compound `CCOP(=O)(OCC)[C@@H]1C[C@H](C(=O)Nc2cc(OC)c(OC)cc2C#N)ON1C` (mixture of isomers), the inhibition entry was “inactive”.

Regarding `CCOP(=O)(OCC)[C@@H]1C[C@H](C(=O)Nc2ccc(OC)c(OC)c2)ON1C` (mixture of isomers), the inhibition result was “inactive”.

`CCOP(=O)(OCC)[C@@H]1C[C@H](C(=O)Nc2cccc(Cl)c2)ON1C` (mixture of isomers): the inhibition result is “inactive”.

With `CCOP(=O)(OCC)[C@@H]1C[C@H](C(=O)Nc2cc(OC)cc(OC)c2)ON1C` (mixture of isomers), the inhibition entry was “inactive”.

Turning to `CCOP(=O)(OCC)[C@H]1C[C@H](C(=O)Nc2cccc(C)c2)ON1C` (racemic), the inhibition entry was “inactive”.

Take `CCOP(=O)(OCC)[C@@H]1C[C@@H](C(=O)Nc2ccccc2Cl)ON1C` (racemic): the inhibition entry is “inactive”.

For `CCOP(=O)(OCC)[C@@H]1C[C@H](C(=O)Nc2cccc(C)c2)ON1C` (mixture of isomers), the inhibition result is “inactive”.

`CCOP(=O)(OCC)[C@@H]1C[C@H](C(=O)Nc2cccc(OC)c2)ON1C` (mixture of isomers): the inhibition result was “inactive”.

For the compound `CCOP(=O)(OCC)[C@@H]1C[C@H](C(=O)Nc2ccc(Cl)cc2)ON1C` (mixture of isomers), the inhibition entry is “inactive”.

For `CCOP(=O)(OCC)[C@@H]1C[C@H](C(=O)Nc2ccc([N+](=O)[O-])cc2)ON1C` (racemic), the inhibition entry is “inactive”.

Turning to `CCOP(=O)(OCC)[C@H]1C[C@H](C(=O)Nc2cc(OC)c(OC)c(OC)c2)ON1C` (mixture of isomers), the inhibition entry was “inactive”.

Turning to `CCOc1ccc(NC(=O)[C@H]2C[C@H](P(=O)(OCC)OCC)N(C)O2)cc1` (mixture of isomers), the inhibition entry is “inactive”.

On to `CCOP(=O)(OCC)[C@@H]1C[C@H](C(=O)Nc2ccccc2[N+](=O)[O-])ON1C` (mixture of isomers), for which the inhibition result is “inactive”.

On to `CCOP(=O)(OCC)[C@H]1C[C@H](C(=O)Nc2cccc(Cl)c2)ON1C` (mixture of isomers), for which the inhibition result is “inactive”.

As to `CCOP(=O)(OCC)[C@@H]1C[C@H](C(=O)Nc2ccc(C)cc2)ON1C` (mixture of isomers), the inhibition result is “inactive”.

Consider `CCOP(=O)(OCC)[C@@H]1C[C@H](C(=O)Nc2ccccc2C(C)=O)ON1C` (mixture of isomers), for which the inhibition entry is “inactive”.

In the case of `CCOP(=O)(OCC)[C@@H]1C[C@H](C(=O)Nc2ccccc2Cl)ON1C` (mixture of isomers), the inhibition entry is “inactive”.

As to `CCOP(=O)(OCC)[C@H]1C[C@H](C(=O)Nc2ccccc2C(C)=O)ON1C` (mixture of isomers), the inhibition result is “inactive”.

Regarding `CCOP(=O)(OCC)[C@H]1C[C@H](C(=O)Nc2ccc(C(C)=O)cc2)ON1C` (mixture of isomers), the inhibition result was “inactive”.

On to `CCOP(=O)(OCC)[C@H]1C[C@H](C(=O)Nc2ccccc2[N+](=O)[O-])ON1C` (mixture of isomers), for which the inhibition result is “inactive”.

For `CCOP(=O)(OCC)[C@@H]1C[C@H](C(=O)Nc2ccc(C(C)=O)cc2)ON1C` (racemic), the inhibition result is “inactive”.

On to `CCOP(=O)(OCC)[C@@H]1C[C@H](C(=O)Nc2cccc(Br)c2)ON1C` (mixture of isomers), for which the inhibition entry is “inactive”.

For `CCOP(=O)(OCC)[C@@H]1C[C@H](C(=O)Nc2ccc(C#N)cc2)ON1C` (mixture of isomers), the inhibition entry was “inactive”.

In the case of `CCOP(=O)(OCC)[C@@H]1C[C@H](C(=O)Nc2ccc(Br)cc2)ON1C` (mixture of isomers), the inhibition entry was “inactive”.

On to `CCOP(=O)(OCC)[C@H]1C[C@H](C(=O)Nc2cccc(F)c2)ON1C` (mixture of isomers), for which the inhibition result is “inactive”.

Consider `CCOP(=O)(OCC)[C@H]1C[C@H](C(=O)Nc2cc(OC)cc(OC)c2)ON1C` (mixture of isomers), for which the inhibition result was “inactive”.

As to `CCOc1ccc(NC(=O)[C@H]2C[C@@H](P(=O)(OCC)OCC)N(C)O2)cc1` (racemic), the inhibition entry was “inactive”.

Consider `CCOP(=O)(OCC)[C@@H]1C[C@H](C(=O)Nc2ccc(F)cc2)ON1C` (mixture of isomers), for which the inhibition result was “inactive”.

For the compound `CCOP(=O)(OCC)[C@H]1C[C@H](C(=O)Nc2ccc(Cl)cc2)ON1C` (relative stereo), the inhibition result was “inactive”.

On to `CCOP(=O)(OCC)[C@H]1C[C@H](C(=O)Nc2cccc(C(C)=O)c2)ON1C` (mixture of isomers), for which the inhibition entry is “inactive”.

In the case of `CCOP(=O)(OCC)[C@H]1C[C@H](C(=O)Nc2cccc(OC)c2)ON1C` (racemic), the inhibition entry was “inactive”.

With `CCOP(=O)(OCC)[C@@H]1C[C@H](C(=O)Nc2ccccc2Br)ON1C` (mixture of isomers), the inhibition result was “inactive”.

With `CCOP(=O)(OCC)[C@@H]1C[C@H](C(=O)Nc2cccc([N+](=O)[O-])c2)ON1C` (mixture of isomers), the inhibition result was “inactive”.

With `CCOP(=O)(OCC)[C@H]1C[C@H](C(=O)Nc2ccc([N+](=O)[O-])cc2)ON1C` (mixture of isomers), the inhibition result was “inactive”.

Take `CCOP(=O)(OCC)[C@H]1C[C@H](C(=O)Nc2cc(OC)c(OC)cc2C#N)ON1C` (mixture of isomers): the inhibition entry is “inactive”.

`CCOP(=O)(OCC)[C@@H]1C[C@H](C(=O)Nc2cc(OC)c(OC)c(OC)c2)ON1C` (racemic): the inhibition result was “inactive”.

`CCOP(=O)(OCC)[C@H]1C[C@H](C(=O)Nc2cccc([N+](=O)[O-])c2)ON1C` (mixture of isomers): the inhibition entry is “inactive”.

As to `CCOP(=O)(OCC)[C@@H]1C[C@H](C(=O)Nc2ccc(F)cc2F)ON1C` (mixture of isomers), the inhibition result is “inactive”.

Take `CCOP(=O)(OCC)[C@@H]1C[C@H](C(=O)Nc2cccc(F)c2)ON1C` (mixture of isomers): the inhibition result was “inactive”.

On to `CCOP(=O)(OCC)[C@@H]1C[C@H](C(=O)Nc2cccc(C#N)c2)ON1C` (racemic), for which the inhibition entry is “inactive”.

Turning to `CCOP(=O)(OCC)[C@@H]1C[C@H](C(=O)Nc2cc(OC)c(OC)cc2C(C)=O)ON1C` (mixture of isomers), the inhibition entry is “inactive”.

Turning to `CCOP(=O)(OCC)[C@H]1C[C@H](C(=O)Nc2cccc(Br)c2)ON1C` (racemic), the inhibition result was “inactive”.

Take `CCOP(=O)(OCC)[C@H]1C[C@H](C(=O)Nc2ccc(F)cc2F)ON1C` (mixture of isomers): the inhibition result is “inactive”.

Consider `CCOP(=O)(OCC)[C@H]1C[C@H](C(=O)Nc2ccc(OC)c(OC)c2)ON1C` (mixture of isomers), for which the inhibition entry was “inactive”.

For `CCOP(=O)(OCC)[C@H]1C[C@H](C(=O)Nc2cccc(C#N)c2)ON1C` (racemic), the inhibition result was “inactive”.

For `CCOP(=O)(OCC)[C@H]1C[C@H](C(=O)Nc2ccc(F)cc2)ON1C` (racemic), the inhibition result was “inactive”.
